What was measured:
Assay type in all cases: functional
[1] = system: CCRF-CEM; assay: Growth inhibition of human CCRF-CEM cells at 10 uM after 48 hrs by coulter counter method; conditions: read-out: GI
Procedure, shortened: (§1)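 NCI 60-cell-line panel, single dose. Compound dissolved first in DMSO, then diluted in phosphate-buffered saline so that every final dilution held under 1% DMSO. Duplicate wells received cells at 6 × 10⁴ cells/ml. Controls held PBS/DMSO at the same dilution. Plates were incubated 48 h at 37 °C under 5% CO₂. Cells were then diluted 10-fold in saline and counted on a Coulter counter, with counts corrected for the dilution. Results are given as percent growth inhibition.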

[2] = system: HL-60(TB); assay: Growth inhibition of human HL-60(TB) cells at 10 uM after 48 hrs by coulter counter method; conditions: HL-60, 48 h, read-out: GI
Procedure, shortened: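 Single-dose screen on the NCI 60-line panel (leukemia subpanel). Compound is dissolved in DMSO and diluted in PBS, with final DMSO below 1%. Duplicate wells hold 6 × 10⁴ cells/ml at 37 °C, 5% CO₂, for 48 h. Cells are counted by Coulter counter after 10-fold saline dilution. Read-out is percent growth versus PBS/DMSO controls, expressed as % growth inhibition.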

[3] = system: K562; assay: Growth inhibition of human K562 cells at 10 uM after 48 hrs by coulter counter method; conditions: K562, 48 h, read-out: GI; procedure, shortened: as §1
[4] = system: MOLT-4; assay: Growth inhibition of human MOLT4 cells at 10 uM after 48 hrs by coulter counter method; conditions: MOLT-4, 48 h, read-out: GI; procedure, shortened: as §1
[5] = system: RPMI-8226; assay: Growth inhibition of human RPMI8226 cells at 10 uM after 48 hrs by coulter counter method; conditions: RPMI-8226, 48 h, read-out: GI; procedure, shortened: as §1
[6] = system: SR; assay: Growth inhibition of human SR cells at 10 uM after 48 hrs by coulter counter method; conditions: read-out: GI; procedure, shortened: as §1
[7] = system: A549; assay: Growth inhibition of human A549 cells at 10 uM after 48 hrs by coulter counter method; conditions: A549, 48 h, read-out: GI; procedure, shortened: as §1
[8] = system: EKVX; assay: Growth inhibition of human EKVX cells at 10 uM after 48 hrs by coulter counter method; conditions: read-out: GI; procedure, shortened: as §1
[9] = system: NCI-H226; assay: Growth inhibition of human NCI-H226 cells at 10 uM after 48 hrs by coulter counter method; conditions: NCI-H226, 48 h, read-out: GI; procedure, shortened: as §1
[10] = system: NCI-H23; assay: Growth inhibition of human NCI-H23 cells at 10 uM after 48 hrs by coulter counter method; conditions: NCI-H23, 48 h, read-out: GI; procedure, shortened: as §1
[11] = system: NCI-H322M; assay: Growth inhibition of human NCI-H322M cells at 10 uM after 48 hrs by coulter counter method; conditions: read-out: GI; procedure, shortened: as §1
[12] = system: NCI-H522; assay: Growth inhibition of human NCI-H522 cells at 10 uM after 48 hrs by coulter counter method; conditions: NCI-H522, 48 h, read-out: GI; procedure, shortened: as §1
[13] = system: HCT-116; assay: Growth inhibition of human HCT116 cells at 10 uM after 48 hrs by coulter counter method; conditions: HCT-116, 48 h, read-out: GI; procedure, shortened: as §1
[14] = system: HCT-15; assay: Growth inhibition of human HCT15 cells at 10 uM after 48 hrs by coulter counter method; conditions: HCT-15, 48 h, read-out: GI; procedure, shortened: as §1
[15] = system: HT-29; assay: Growth inhibition of human HT-29 cells at 10 uM after 48 hrs by coulter counter method; conditions: HT-29, 48 h, read-out: GI; procedure, shortened: as §1
[16] = system: KM12; assay: Growth inhibition of human KM12 cells at 10 uM after 48 hrs by coulter counter method; conditions: KM12, 48 h, read-out: GI; procedure, shortened: as §1
[17] = system: SF-268; assay: Growth inhibition of human SF268 cells at 10 uM after 48 hrs by coulter counter method; conditions: SF-268, 48 h, read-out: GI; procedure, shortened: as §1
[18] = system: SF-295; assay: Growth inhibition of human SF295 cells at 10 uM after 48 hrs by coulter counter method; conditions: SF-295, 48 h, read-out: GI; procedure, shortened: as §1
[19] = system: SNB-19; assay: Growth inhibition of human SNB19 cells at 10 uM after 48 hrs by coulter counter method; conditions: SNB-19, 48 h, read-out: GI; procedure, shortened: as §1
[20] = system: SNB-75; assay: Growth inhibition of human SNB75 cells at 10 uM after 48 hrs by coulter counter method; conditions: SNB-75, 48 h, read-out: GI; procedure, shortened: as §1
[21] = system: U-251; assay: Growth inhibition of human U251 cells at 10 uM after 48 hrs by coulter counter method; conditions: U-251, 48 h, read-out: GI; procedure, shortened: as §1
[22] = system: LOX IMVI; assay: Growth inhibition of human LOXIMVI cells at 10 uM after 48 hrs by coulter counter method; conditions: read-out: GI; procedure, shortened: as §1
[23] = system: Malme-3M; assay: Growth inhibition of human MALME-3M cells at 10 uM after 48 hrs by coulter counter method; conditions: read-out: GI; procedure, shortened: as §1
[24] = system: M14; assay: Growth inhibition of human M14 cells at 10 uM after 48 hrs by coulter counter method; conditions: M14, 48 h, read-out: GI; procedure, shortened: as §1
[25] = system: MDA-MB-435; assay: Growth inhibition of human MDA-MB-435 cells at 10 uM after 48 hrs by coulter counter method; conditions: MDA-MB-435, 48 h, read-out: GI; procedure, shortened: as §1
[26] = system: SK-MEL-2; assay: Growth inhibition of human SK-MEL-2 cells at 10 uM after 48 hrs by coulter counter method; conditions: SK-MEL-2, 48 h, read-out: GI; procedure, shortened: as §1
[27] = system: SK-MEL-28; assay: Growth inhibition of human SK-MEL-28 cells at 10 uM after 48 hrs by coulter counter method; conditions: SK-MEL-28, 48 h, read-out: GI; procedure, shortened: as §1
[28] = system: SK-MEL-5; assay: Growth inhibition of human SK-MEL-5 cells at 10 uM after 48 hrs by coulter counter method; conditions: SK-MEL-5, 48 h, read-out: GI; procedure, shortened: as §1
[29] = system: UACC-257; assay: Growth inhibition of human UACC257 cells at 10 uM after 48 hrs by coulter counter method; conditions: UACC-257, 48 h, read-out: GI; procedure, shortened: as §1
[30] = system: UACC-62; assay: Growth inhibition of human UACC62 cells at 10 uM after 48 hrs by coulter counter method; conditions: UACC-62, 48 h, read-out: GI; procedure, shortened: as §1
[31] = system: IGROV-1; assay: Growth inhibition of human IGROV1 cells at 10 uM after 48 hrs by coulter counter method; conditions: IGROV-1, 48 h, read-out: GI; procedure, shortened: as §1
[32] = system: OVCAR-8; assay: Growth inhibition of human OVCAR8 cells at 10 uM after 48 hrs by coulter counter method; conditions: OVCAR-8, 48 h, read-out: GI; procedure, shortened: as §1
[33] = system: NCI/ADR-RES; assay: Growth inhibition of human NCI/ADR-RES cells at 10 uM after 48 hrs by coulter counter method; conditions: read-out: GI; procedure, shortened: as §1
[34] = system: 786-0; assay: Growth inhibition of human 786-0 cells at 10 uM after 48 hrs by coulter counter method; conditions: 786-0, 48 h, read-out: GI; procedure, shortened: as §1
[35] = system: A498; assay: Growth inhibition of human A498 cells at 10 uM after 48 hrs by coulter counter method; conditions: A498, 48 h, read-out: GI; procedure, shortened: as §1
[36] = system: ACHN; assay: Growth inhibition of human ACHN cells at 10 uM after 48 hrs by coulter counter method; conditions: read-out: GI; procedure, shortened: as §1
[37] = system: CAKI-1; assay: Growth inhibition of human Caki1 cells at 10 uM after 48 hrs by coulter counter method; conditions: CAKI-1, 48 h, read-out: GI; procedure, shortened: as §1
[38] = system: SN12C; assay: Growth inhibition of human SN12C cells at 10 uM after 48 hrs by coulter counter method; conditions: read-out: GI; procedure, shortened: as §1
[39] = system: TK-10; assay: Growth inhibition of human TK10 cells at 10 uM after 48 hrs by coulter counter method; conditions: TK-10, 48 h, read-out: GI; procedure, shortened: as §1
[40] = system: UO-31; assay: Growth inhibition of human UO31 cells at 10 uM after 48 hrs by coulter counter method; conditions: UO-31, 48 h, read-out: GI; procedure, shortened: as §1
[41] = system: PC-3; assay: Growth inhibition of human PC3 cells at 10 uM after 48 hrs by coulter counter method; conditions: PC-3, 48 h, read-out: GI; procedure, shortened: as §1
[42] = system: MCF7; assay: Growth inhibition of human MCF7 cells at 10 uM after 48 hrs by coulter counter method; conditions: MCF7, 48 h, read-out: GI; procedure, shortened: as §1
[43] = system: BT-549; assay: Growth inhibition of human BT549 cells at 10 uM after 48 hrs by coulter counter method; conditions: BT-549, 48 h, read-out: GI; procedure, shortened: as §1
[44] = system: T47D; assay: Growth inhibition of human T47D cells at 10 uM after 48 hrs by coulter counter method; conditions: read-out: GI; procedure, shortened: as §1
[45] = system: MDA-MB-468; assay: Growth inhibition of human MDA-MB-468 cells at 10 uM after 48 hrs by coulter counter method; conditions: MDA-MB-468, 48 h, read-out: GI; procedure, shortened: as §1

Compound: O=C1N=C2OC(c3ccccc3)=NN2C1=O
- inhibition of growth at 10 µM [1]: < 10%
- inhibition of growth at 10 µM [2]: < 10%
- inhibition of growth at 10 µM [3]: < 10%
- inhibition of growth at 10 µM [4]: < 10%
- inhibition of growth at 10 µM [5]: < 10%
- inhibition of growth at 10 µM [6]: < 10%
- inhibition of growth at 10 µM [7]: < 10%
- inhibition of growth at 10 µM [8]: < 10%
- inhibition of growth at 10 µM [9]: < 10%
- inhibition of growth at 10 µM [10]: < 10%
- inhibition of growth at 10 µM [11]: 12.5%
- inhibition of growth at 10 µM [12]: < 10%
- inhibition of growth at 10 µM [13]: < 10%
- inhibition of growth at 10 µM [14]: < 10%
- inhibition of growth at 10 µM [15]: < 10%
- inhibition of growth at 10 µM [16]: < 10%
- inhibition of growth at 10 µM [17]: < 10%
- inhibition of growth at 10 µM [18]: < 10%
- inhibition of growth at 10 µM [19]: < 10%
- inhibition of growth at 10 µM [20]: < 10%
- inhibition of growth at 10 µM [21]: < 10%
- inhibition of growth at 10 µM [22]: < 10%
- inhibition of growth at 10 µM [23]: < 10%
- inhibition of growth at 10 µM [24]: < 10%
- inhibition of growth at 10 µM [25]: < 10%
- inhibition of growth at 10 µM [26]: < 10%
- inhibition of growth at 10 µM [27]: < 10%
- inhibition of growth at 10 µM [28]: < 10%
- inhibition of growth at 10 µM [29]: 15.2%
- inhibition of growth at 10 µM [30]: < 10%
- inhibition of growth at 10 µM [31]: < 10%
- inhibition of growth at 10 µM [32]: < 10%
- inhibition of growth at 10 µM [33]: < 10%
- inhibition of growth at 10 µM [34]: < 10%
- inhibition of growth at 10 µM [35]: < 10%
- inhibition of growth at 10 µM [36]: < 10%
- inhibition of growth at 10 µM [37]: < 10%
- inhibition of growth at 10 µM [38]: < 10%
- inhibition of growth at 10 µM [39]: < 10%
- inhibition of growth at 10 µM [40]: 20.5%
- inhibition of growth at 10 µM [41]: < 10%
- inhibition of growth at 10 µM [42]: < 10%
- inhibition of growth at 10 µM [43]: < 10%
- inhibition of growth at 10 µM [44]: < 10%
- inhibition of growth at 10 µM [45]: < 10%
